Measured values reported in ChEMBL document CHEMBL1141565, “Discovery of disubstituted cyclohexanes as a new class of CC chemokine receptor 2 antagonists” (J Med Chem, 2008).
pIC50: −log10 of the molar value.

Assays:
[1] = biological target: T1, C-C chemokine receptor type 2 (Homo sapiens, UniProt P41597); experiment: Displacement of radiolabeled MCP1 from human CCR2 in PBMCs
In short: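 Competitive binding: test compound displaces radiolabeled MCP-1 from CCR2 on peripheral blood mononuclear cells. IC50 is given as mean ± SD when n = 2 and mean ± SEM when n > 2, with n the number of determinations.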

[2] = biological target: T2, C-C chemokine receptor type 3 (Homo sapiens) (UniProt P51677); experiment: Binding affinity for human CCR3 at 10 uM
T2 sequence (whole entry): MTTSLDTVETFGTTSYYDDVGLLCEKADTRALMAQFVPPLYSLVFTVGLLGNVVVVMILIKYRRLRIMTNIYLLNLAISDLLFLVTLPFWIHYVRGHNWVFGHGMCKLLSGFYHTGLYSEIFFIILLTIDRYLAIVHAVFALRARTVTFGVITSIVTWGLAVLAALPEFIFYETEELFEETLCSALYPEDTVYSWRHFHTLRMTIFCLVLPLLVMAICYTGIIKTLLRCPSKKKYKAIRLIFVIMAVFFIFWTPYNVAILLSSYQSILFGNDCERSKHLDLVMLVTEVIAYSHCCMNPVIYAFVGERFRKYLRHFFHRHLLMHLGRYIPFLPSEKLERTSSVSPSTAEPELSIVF

[3] = Ratio of IC50 for wild type CCR2 to IC50 for CCR2 T292A mutant
[4] = biological target: T1, C-C chemokine receptor type 2; experiment: Binding affinity to wild type CCR2
[5] = biological target: C-C chemokine receptor type 2 (Homo sapiens, UniProt P41597, E291A); experiment: Binding affinity to CCR2 E291A mutant
C-C chemokine receptor type 2 (Homo sapiens, UniProt P41597, E291A), sequence (P41597 whole entry E291A): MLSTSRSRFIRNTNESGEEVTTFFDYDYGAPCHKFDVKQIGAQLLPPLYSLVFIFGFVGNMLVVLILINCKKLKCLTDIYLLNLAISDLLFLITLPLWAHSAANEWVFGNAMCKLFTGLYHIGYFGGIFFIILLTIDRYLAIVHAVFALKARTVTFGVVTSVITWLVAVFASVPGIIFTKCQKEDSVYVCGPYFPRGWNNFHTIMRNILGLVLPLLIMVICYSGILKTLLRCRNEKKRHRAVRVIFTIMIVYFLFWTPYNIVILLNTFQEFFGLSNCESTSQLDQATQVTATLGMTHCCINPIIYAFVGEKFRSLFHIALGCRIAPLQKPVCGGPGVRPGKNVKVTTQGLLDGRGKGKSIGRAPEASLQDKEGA

[6] = biological target: T1, C-C chemokine receptor type 2; experiment: Antagonist activity at human CCR2 in PBMCs assessed as inhibition of MCP1-induced calcium flux; format: functional
[7] = Ratio of IC50 for wild type CCR2 to IC50 for CCR2 E291A mutant
[8] = biological target: C-C chemokine receptor type 2 (Homo sapiens, UniProt P41597, T292A); experiment: Binding affinity to CCR2 T292A mutant
C-C chemokine receptor type 2 (Homo sapiens, UniProt P41597, T292A), sequence (P41597 whole entry T292A): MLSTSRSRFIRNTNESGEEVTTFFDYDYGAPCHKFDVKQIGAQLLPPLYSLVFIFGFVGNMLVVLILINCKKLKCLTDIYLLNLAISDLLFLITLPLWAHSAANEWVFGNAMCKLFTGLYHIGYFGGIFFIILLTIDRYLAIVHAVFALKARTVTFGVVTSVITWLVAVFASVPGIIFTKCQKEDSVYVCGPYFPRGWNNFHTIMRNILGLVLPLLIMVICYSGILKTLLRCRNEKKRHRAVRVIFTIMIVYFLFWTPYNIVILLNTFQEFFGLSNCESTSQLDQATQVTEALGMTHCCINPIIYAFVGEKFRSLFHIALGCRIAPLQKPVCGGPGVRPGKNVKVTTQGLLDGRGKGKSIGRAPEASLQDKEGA

Homo sapiens = organism: Homo sapiens; experiment: Selectivity for human CCR2 over human CCR3

T1 sequence (P41597 whole entry): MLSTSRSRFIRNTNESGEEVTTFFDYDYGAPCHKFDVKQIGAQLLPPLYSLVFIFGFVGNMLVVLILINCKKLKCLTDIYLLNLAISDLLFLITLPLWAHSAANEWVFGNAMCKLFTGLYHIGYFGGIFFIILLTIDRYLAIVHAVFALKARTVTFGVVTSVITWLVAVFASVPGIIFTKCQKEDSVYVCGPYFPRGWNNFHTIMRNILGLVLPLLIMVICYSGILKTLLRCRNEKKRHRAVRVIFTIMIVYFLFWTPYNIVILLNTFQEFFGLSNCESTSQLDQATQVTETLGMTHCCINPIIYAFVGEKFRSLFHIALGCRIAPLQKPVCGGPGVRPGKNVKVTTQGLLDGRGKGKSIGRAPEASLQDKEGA

| pIC50 [1] | inhibition [2] [%] | Structure (SMILES) | further results |
| --- | --- | --- | --- |
| 8.29 | 37 | CSc1ccc(C(=O)N[C@@H]2CCCC[C@@H]2NC(=O)CNC(=O)c2cc(C(F)(F)F)ccc2NC(=O)NC(C)C)cc1 | Ratio IC50 [3]: 40.5; pIC50 [4]: 8.12; pIC50 [5]: 8.43; pIC50 [6]: 7.74; Ratio IC50 [7]: 0.5; pIC50 [8]: 6.52 |
| 6.28 | 50 | O=C(CNC(=O)c1cccc(C(F)(F)F)c1)N[C@H]1CCCC[C@H]1NCc1ccc(OC(F)(F)F)cc1 (racemic) | Selectivity ratio (Homo sapiens): 20 |
| 6.44 | 55 | CC(C)c1ccc(CN[C@@H]2CCCC[C@@H]2NC(=O)CNC(=O)c2cccc(C(F)(F)F)c2)cc1 (racemic) | Selectivity ratio (Homo sapiens): 20 |
| 6.40 | 47 | O=C(CNC(=O)c1cccc(C(F)(F)F)c1)N[C@H]1CCCC[C@H]1NCc1ccc(C(F)(F)F)cc1 (racemic) | Selectivity ratio (Homo sapiens): 20 |
| 8.05 | 10 | NS(=O)(=O)c1ccc(C(=O)N[C@@H]2CCCC[C@@H]2NC(=O)CNC(=O)c2cc(C(F)(F)F)ccc2NC(=O)C2CCCCC2)cc1 (racemic) | pIC50 [6]: 8.43 |
| 5.10 | – | O=C(CNC(=O)c1cccc(C(F)(F)F)c1)N[C@H]1CCCC[C@@H]1NCc1ccc(Cl)cc1Cl (racemic) | – |
| 6.10 | 24 | O=C(CNC(=O)c1cccc(C(F)(F)F)c1)N[C@H]1CCCC[C@H]1NCc1ccc(Cl)cc1 (racemic) | Selectivity ratio (Homo sapiens): 20; pIC50 [4]: 6.57; pIC50 [5]: 5.67; Ratio IC50 [7]: 7.9 |
| 4.92 | – | O=C(CNC(=O)c1cccc(C(F)(F)F)c1)N[C@H]1CCCC[C@@H]1NC(=O)c1ccc(Cl)cc1 (racemic) | – |

Second part, the molecule before the results:

| Structure (SMILES) | pIC50 [1] | inhibition [2] [%] | further results |
| --- | --- | --- | --- |
| Cc1ccc(CN[C@H]2CCCC[C@@H]2NC(=O)CNC(=O)c2cccc(C(F)(F)F)c2)c(C)c1 | 6.27 | 54 | – |
| O=C(CNC(=O)c1cccc(C(F)(F)F)c1)N[C@H]1CCCC[C@H]1NC(=O)c1ccc(I)cc1 | 7.43 | 27 | pIC50 [6]: 7.52 |
| Cc1ccc(CN2CC[C@@H](NC(=O)CNC(=O)c3cccc(C(F)(F)F)c3)C2)c(C)c1 | – | – | Ratio IC50 [3]: 30 |
| NS(=O)(=O)c1ccc(C(=O)N[C@@H]2CCCC[C@@H]2NC(=O)CNC(=O)c2cccc(C(F)(F)F)c2)cc1 (racemic) | 7.68 | 39 | pIC50 [6]: 7.38 |
| Nc1ccc(C(F)(F)F)cc1C(=O)NCC(=O)N[C@H]1CCCC[C@H]1NC(=O)c1ccc(S(N)(=O)=O)cc1 (racemic) | 7.64 | 6 | pIC50 [6]: 8.32 |
| Cc1ccc(C(=O)N[C@@H]2CCCC[C@@H]2NC(=O)CNC(=O)c2cccc(C(F)(F)F)c2)c(C)c1 (racemic) | 5.38 | – | pIC50 [4]: 5.38; pIC50 [5]: 5.11; Ratio IC50 [7]: 1.9 |
| CSc1ccc(C(=O)N[C@@H]2CCCC[C@@H]2NC(=O)CNC(=O)c2cccc(C(F)(F)F)c2)cc1 (racemic) | 7.19 | 31 | pIC50 [6]: 6.67 |
| Cc1ccc(CN(C)[C@H]2CCCC[C@@H]2NC(=O)CNC(=O)c2cccc(C(F)(F)F)c2)c(C)c1 (racemic) | 5.52 | – | – |
| Cc1ccc(CN[C@@H]2CCCC[C@@H]2NC(=O)CNC(=O)c2cccc(C(F)(F)F)c2)c(C)c1 (racemic) | 5.66 | 54 | – |
| O=C(CNC(=O)c1cccc(C(F)(F)F)c1)N[C@H]1CCCC[C@@H]1NCc1ccc(Cl)cc1 (racemic) | 6.01 | 50 | – |
| Cc1cc(C)c(CN[C@H]2CCCC[C@@H]2NC(=O)CNC(=O)c2cccc(C(F)(F)F)c2)c(C)c1 (racemic) | 5.92 | – | – |
| Cc1ccc(C(=O)N[C@@H]2CCCC[C@@H]2NC(=O)CNC(=O)c2cccc(C(F)(F)F)c2)cc1 (racemic) | 6.26 | 57 | – |
| CS(=O)(=O)c1ccc(C(=O)N[C@@H]2CCCC[C@@H]2NC(=O)CNC(=O)c2cccc(C(F)(F)F)c2)cc1 (racemic) | 7.06 | 3 | – |
